Reference: ChEMBL document CHEMBL3351625, “Ethyl 2-(benzylidene)-7-methyl-3-oxo-2,3-dihydro-5H-thiazolo[3,2-a]pyrimidine-6-carboxylate analogues as a new scaffold for protein kinase casein kinase 2 inhibitor” (Bioorg Med Chem, 2014)

Legend:
[1] = target: Tyrosine-protein kinase Lck (Homo sapiens) (UniProt P06239); assay: Inhibition of human Lck assessed as residual activity at 10 uM by KinaseProfiler assay
Method in brief: (§1)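 Radioactive phosphorylation assays were run by an outsourced profiling service. Each of 31 human kinases was tested with inhibitor at 10 µM. Residual activity is expressed as a percentage of the mean activity in positive-control wells, which contained all reaction components except inhibitor plus DMSO as solvent control.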

Homo sapiens = species on record: Homo sapiens; assay: Inhibition of human CK1 assessed as residual activity at 10 uM by KinaseProfiler assay; method in brief: as §1
[2] = target: Mitogen-activated protein kinase 11 (Homo sapiens) (UniProt Q15759); assay: Inhibition of human SAPK2b assessed as residual activity at 10 uM by KinaseProfiler assay; method in brief: as §1
[3] = target: T1, Serine/threonine-protein kinase Sgk1 (Homo sapiens) (UniProt O00141); assay: Inhibition of human SGK assessed as residual activity at 10 uM by KinaseProfiler assay; method in brief: as §1
T1 sequence (whole entry): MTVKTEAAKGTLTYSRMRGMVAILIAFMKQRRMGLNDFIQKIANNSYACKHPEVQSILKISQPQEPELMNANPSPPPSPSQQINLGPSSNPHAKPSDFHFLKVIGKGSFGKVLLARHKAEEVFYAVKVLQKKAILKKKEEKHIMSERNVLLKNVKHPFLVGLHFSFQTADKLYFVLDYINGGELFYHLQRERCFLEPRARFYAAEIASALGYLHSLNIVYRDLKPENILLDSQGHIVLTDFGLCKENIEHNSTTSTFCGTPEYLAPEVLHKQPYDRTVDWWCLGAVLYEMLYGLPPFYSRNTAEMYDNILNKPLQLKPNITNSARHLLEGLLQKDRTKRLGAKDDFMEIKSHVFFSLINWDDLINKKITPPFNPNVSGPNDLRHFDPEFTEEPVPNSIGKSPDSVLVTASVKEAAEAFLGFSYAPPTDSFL

[4] = target: Ribosomal protein S6 kinase alpha-5 (Homo sapiens) (UniProt O75582); assay: Inhibition of human MSK1 assessed as residual activity at 10 uM by KinaseProfiler assay; method in brief: as §1
[5] = target: Dual specificity tyrosine-phosphorylation-regulated kinase 2 (Homo sapiens) (UniProt Q92630); assay: Inhibition of human DYRK2 assessed as residual activity at 10 uM by KinaseProfiler assay
[6] = target: Protein kinase C alpha type (Homo sapiens) (UniProt P17252); assay: Inhibition of human PKCalpha assessed as residual activity at 10 uM by KinaseProfiler assay; method in brief: as §1
[7] = target: Tyrosine-protein kinase CSK (Homo sapiens) (UniProt P41240); assay: Inhibition of human CSK assessed as residual activity at 10 uM by KinaseProfiler assay; method in brief: as §1
[8] = target: MAP kinase-activated protein kinase 2 (Homo sapiens) (UniProt P49137); assay: Inhibition of human MAPKAP-K2 assessed as residual activity at 10 uM by KinaseProfiler assay; method in brief: as §1
[9] = target: Glycogen synthase kinase-3 beta (Homo sapiens) (UniProt P49841); assay: Inhibition of human GSK3beta assessed as residual activity at 10 uM by KinaseProfiler assay; method in brief: as §1
[10] = target: Mitogen-activated protein kinase 9 (Homo sapiens) (UniProt P45984); assay: Inhibition of human JNK2alpha2 assessed as residual activity at 10 uM by KinaseProfiler assay; method in brief: as §1
[11] = target: Mitogen-activated protein kinase 8 (Homo sapiens) (UniProt P45983); assay: Inhibition of human JNK1alpha1 assessed as residual activity at 10 uM by KinaseProfiler assay; method in brief: as §1
[12] = target: T2, Mitogen-activated protein kinase kinase kinase kinase 2 (Homo sapiens) (UniProt Q12851); assay: Inhibition of human GCK assessed as residual activity at 10 uM by KinaseProfiler assay; method in brief: as §1
T2 sequence (whole entry): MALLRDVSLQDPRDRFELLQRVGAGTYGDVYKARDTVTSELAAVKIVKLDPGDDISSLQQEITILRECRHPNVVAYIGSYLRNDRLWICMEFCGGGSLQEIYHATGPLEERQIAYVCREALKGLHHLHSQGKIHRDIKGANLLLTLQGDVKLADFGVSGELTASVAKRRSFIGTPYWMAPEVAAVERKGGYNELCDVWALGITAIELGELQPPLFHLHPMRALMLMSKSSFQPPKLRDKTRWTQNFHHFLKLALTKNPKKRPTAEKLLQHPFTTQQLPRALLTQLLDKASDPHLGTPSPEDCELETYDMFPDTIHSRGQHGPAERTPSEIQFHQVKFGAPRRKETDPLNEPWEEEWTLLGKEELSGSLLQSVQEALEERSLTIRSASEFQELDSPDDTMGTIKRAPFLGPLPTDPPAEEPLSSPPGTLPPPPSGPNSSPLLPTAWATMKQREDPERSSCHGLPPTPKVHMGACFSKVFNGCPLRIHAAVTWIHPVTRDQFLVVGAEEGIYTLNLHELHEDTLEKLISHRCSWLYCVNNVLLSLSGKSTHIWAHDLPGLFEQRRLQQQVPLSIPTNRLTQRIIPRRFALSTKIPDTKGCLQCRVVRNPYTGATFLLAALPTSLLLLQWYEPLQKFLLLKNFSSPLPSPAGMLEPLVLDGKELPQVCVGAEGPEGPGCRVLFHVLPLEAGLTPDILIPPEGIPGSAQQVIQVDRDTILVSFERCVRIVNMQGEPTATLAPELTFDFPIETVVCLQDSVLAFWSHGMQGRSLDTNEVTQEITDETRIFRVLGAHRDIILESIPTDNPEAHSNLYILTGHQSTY

[13] = target: T3, 3-phosphoinositide-dependent protein kinase 1 (Homo sapiens) (UniProt O15530); assay: Inhibition of human PDK1 assessed as residual activity at 10 uM by KinaseProfiler assay; method in brief: as §1
T3 sequence (whole entry): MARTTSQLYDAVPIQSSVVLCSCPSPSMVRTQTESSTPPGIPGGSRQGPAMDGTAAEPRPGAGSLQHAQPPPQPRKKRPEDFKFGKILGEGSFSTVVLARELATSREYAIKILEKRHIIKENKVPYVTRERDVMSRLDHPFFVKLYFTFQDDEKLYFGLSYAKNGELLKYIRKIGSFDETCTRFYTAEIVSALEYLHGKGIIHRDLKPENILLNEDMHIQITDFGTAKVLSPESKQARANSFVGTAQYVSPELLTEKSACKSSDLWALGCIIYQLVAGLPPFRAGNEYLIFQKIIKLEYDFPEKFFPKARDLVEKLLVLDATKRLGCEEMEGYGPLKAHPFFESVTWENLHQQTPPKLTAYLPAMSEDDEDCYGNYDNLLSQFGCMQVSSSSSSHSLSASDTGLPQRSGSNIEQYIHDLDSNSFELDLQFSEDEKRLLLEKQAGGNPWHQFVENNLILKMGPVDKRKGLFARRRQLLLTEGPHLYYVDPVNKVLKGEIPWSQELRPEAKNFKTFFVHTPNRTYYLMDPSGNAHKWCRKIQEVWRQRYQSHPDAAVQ

Chain of Glycogen synthase kinase-3 beta (Homo sapiens) (P49841 whole entry, looked up): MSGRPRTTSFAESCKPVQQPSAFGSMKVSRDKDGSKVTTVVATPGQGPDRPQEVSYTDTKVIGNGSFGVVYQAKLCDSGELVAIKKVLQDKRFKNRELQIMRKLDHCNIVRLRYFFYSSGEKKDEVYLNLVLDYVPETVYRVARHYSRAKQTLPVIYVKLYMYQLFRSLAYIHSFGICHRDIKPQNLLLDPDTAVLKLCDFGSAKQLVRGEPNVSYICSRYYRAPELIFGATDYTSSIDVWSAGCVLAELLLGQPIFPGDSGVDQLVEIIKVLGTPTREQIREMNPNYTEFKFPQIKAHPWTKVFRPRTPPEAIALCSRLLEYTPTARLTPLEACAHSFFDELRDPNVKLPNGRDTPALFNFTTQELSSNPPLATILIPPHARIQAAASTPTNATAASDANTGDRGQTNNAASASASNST
Chain of Dual specificity tyrosine-phosphorylation-regulated kinase 2 (Homo sapiens) (Q92630 whole entry, looked up): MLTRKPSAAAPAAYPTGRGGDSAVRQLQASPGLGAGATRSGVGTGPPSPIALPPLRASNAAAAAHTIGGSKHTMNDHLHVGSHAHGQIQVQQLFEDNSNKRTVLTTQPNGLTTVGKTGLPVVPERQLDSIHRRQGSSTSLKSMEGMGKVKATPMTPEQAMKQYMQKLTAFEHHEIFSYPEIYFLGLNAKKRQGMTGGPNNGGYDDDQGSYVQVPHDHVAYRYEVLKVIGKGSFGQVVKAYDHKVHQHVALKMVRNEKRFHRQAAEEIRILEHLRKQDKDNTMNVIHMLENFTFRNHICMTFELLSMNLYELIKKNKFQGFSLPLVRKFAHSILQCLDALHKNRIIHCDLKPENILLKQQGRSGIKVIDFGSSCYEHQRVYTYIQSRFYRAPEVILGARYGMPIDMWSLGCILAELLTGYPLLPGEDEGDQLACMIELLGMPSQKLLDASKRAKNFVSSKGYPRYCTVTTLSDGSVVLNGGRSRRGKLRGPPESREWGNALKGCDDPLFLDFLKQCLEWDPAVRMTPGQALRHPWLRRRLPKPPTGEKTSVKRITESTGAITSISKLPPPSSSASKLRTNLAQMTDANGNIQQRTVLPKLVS
Chain of Mitogen-activated protein kinase 11 (Homo sapiens) (Q15759 whole entry): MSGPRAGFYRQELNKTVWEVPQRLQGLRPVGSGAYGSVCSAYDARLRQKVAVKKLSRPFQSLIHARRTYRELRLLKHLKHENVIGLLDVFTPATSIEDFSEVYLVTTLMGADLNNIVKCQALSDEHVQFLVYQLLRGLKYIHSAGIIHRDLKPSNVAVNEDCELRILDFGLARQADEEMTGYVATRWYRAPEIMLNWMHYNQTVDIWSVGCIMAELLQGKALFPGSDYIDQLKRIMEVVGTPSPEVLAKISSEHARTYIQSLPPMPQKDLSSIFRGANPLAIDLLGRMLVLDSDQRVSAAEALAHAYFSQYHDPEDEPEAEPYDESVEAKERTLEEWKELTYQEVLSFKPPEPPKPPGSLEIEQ
Chain of Mitogen-activated protein kinase 9 (Homo sapiens) (P45984 whole entry, looked up): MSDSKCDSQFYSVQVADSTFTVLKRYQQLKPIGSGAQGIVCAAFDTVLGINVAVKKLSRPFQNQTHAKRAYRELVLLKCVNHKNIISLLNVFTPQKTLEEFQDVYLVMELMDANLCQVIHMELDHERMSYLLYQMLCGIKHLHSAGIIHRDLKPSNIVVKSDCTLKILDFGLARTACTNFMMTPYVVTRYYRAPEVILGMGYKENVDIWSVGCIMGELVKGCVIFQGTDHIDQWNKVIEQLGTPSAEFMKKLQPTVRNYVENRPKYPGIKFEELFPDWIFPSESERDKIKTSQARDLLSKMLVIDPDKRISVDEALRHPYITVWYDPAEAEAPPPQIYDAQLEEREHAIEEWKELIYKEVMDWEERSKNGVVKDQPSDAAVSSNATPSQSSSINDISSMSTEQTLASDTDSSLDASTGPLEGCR
Chain of Tyrosine-protein kinase Lck (Homo sapiens) (P06239 2-509 limits assumed): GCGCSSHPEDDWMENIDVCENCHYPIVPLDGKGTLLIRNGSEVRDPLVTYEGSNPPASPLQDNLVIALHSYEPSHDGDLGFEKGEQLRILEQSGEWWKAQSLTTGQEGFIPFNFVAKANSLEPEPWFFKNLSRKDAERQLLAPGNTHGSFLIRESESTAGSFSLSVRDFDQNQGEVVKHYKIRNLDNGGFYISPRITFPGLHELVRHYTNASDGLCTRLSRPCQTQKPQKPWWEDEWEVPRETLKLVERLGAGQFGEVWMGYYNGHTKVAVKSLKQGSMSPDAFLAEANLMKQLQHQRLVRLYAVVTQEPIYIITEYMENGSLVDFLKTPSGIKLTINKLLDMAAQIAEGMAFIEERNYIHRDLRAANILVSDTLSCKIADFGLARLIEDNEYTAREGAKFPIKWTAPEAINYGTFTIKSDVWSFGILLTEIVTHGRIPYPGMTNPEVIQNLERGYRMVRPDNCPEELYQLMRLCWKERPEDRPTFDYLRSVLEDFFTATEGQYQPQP
Chain of Mitogen-activated protein kinase 8 (Homo sapiens) (P45983 whole entry): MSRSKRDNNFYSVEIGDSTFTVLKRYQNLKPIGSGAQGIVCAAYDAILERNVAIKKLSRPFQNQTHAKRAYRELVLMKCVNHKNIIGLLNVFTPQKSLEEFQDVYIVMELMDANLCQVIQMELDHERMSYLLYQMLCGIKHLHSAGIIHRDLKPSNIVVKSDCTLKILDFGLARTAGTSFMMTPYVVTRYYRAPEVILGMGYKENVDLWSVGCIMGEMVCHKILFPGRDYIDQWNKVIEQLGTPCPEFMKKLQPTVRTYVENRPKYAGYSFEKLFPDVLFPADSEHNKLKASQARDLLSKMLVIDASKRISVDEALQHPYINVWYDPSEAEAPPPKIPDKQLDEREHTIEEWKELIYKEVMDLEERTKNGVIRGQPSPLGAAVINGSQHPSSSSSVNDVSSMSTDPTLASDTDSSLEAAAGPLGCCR
Chain of Ribosomal protein S6 kinase alpha-5 (Homo sapiens) (O75582 whole entry, looked up): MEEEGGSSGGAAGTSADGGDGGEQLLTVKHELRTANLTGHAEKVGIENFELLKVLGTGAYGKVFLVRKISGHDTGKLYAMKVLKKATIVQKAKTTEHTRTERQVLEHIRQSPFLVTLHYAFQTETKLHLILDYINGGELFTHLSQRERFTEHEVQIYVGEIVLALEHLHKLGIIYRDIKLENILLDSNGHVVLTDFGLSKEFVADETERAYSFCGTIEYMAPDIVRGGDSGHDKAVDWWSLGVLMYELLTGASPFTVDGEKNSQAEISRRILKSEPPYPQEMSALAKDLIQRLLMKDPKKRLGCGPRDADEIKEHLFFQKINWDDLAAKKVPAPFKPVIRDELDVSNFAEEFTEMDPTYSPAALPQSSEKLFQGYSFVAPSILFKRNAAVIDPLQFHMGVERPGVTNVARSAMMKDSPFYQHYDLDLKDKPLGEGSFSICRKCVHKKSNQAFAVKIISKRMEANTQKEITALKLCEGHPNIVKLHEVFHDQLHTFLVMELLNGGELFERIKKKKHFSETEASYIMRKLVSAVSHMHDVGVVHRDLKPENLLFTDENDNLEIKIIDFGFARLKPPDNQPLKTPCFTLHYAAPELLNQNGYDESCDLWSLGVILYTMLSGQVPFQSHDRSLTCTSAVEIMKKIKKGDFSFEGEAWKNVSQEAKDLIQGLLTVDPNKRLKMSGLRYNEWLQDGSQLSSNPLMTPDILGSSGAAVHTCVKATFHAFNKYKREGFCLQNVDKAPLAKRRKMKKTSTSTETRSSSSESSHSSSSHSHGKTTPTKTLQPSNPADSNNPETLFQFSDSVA
Chain of MAP kinase-activated protein kinase 2 (Homo sapiens) (P49137 whole entry, looked up): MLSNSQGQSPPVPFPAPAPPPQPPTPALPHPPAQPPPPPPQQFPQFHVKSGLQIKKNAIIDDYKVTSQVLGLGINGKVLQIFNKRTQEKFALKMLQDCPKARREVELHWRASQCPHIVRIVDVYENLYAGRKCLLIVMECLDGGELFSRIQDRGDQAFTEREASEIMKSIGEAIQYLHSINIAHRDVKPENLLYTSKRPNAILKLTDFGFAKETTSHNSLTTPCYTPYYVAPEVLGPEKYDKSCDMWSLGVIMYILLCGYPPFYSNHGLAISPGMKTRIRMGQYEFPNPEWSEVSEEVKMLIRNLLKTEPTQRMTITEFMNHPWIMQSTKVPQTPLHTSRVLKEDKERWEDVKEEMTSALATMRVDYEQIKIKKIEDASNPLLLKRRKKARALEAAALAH

Row | SMILES | Activity [1] [%] | Activity (Homo sapiens) [%] | Activity [2] [%] | Activity [3] [%] | Activity [4] [%] | Activity [5] [%] | Activity [6] [%] | Activity [7] [%] | Activity [8] [%] | Activity [9] [%] | Activity [10] [%] | Activity [11] [%] | Activity [12] [%] | Activity [13] [%]
1 | CCOC(=O)C1=C(C)N=c2s/c(=C\c3cc(O)c(O)c(O)c3)c(=O)n2C1c1ccc(Cl)cc1 (configuration not stated) | 61 | 77 | 101 | 61 | 124 | 118 | 91 | 54 | 86 | 51 | 92 | 92 | 87 | 69
2 | CCOC(=O)C1=C(C)N=c2s/c(=C\c3ccc(O)c(O)c3)c(=O)n2C1c1ccc(Cl)cc1 (configuration not stated) | 57 | 50 | 114 | 85 | 127 | 14 | 91 | 82 | 98 | 52 | 91 | 101 | 87 | 78
3 | Brc1c(Br)c(Br)c2[nH]nnc2c1Br | 78 | 51 | 112 | 65 | 66 | 2 | 106 | 116 | 78 | 42 | 50 | 51 | 92 | 93
